Assay [1] has as its system Aphis gossypii. The assay can be described thus: Insecticidal activity against Aphis gossypii (cotton aphid) infested expanded cotyledon stage of summer crookneck squash seedlings assessed as mortality at 0.5 ppm applied as spray after 72 hr by dissecting binocular microscopic analysis relative to control. The class given is functional. The method in brief:
(§1)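 Four replicate plants per rate; controls were eight plants sprayed with blank-stock diluent. Plants held 72 h at about 74 °F, 40% RH, 24 h photoperiod. Live nonwinged aphids were counted on cotyledon undersides. Percent control was calculated by Abbott's correction against the solvent blank.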

In assay [2] the test system is Aphis gossypii. The assay can be described thus: Insecticidal activity against Aphis gossypii (cotton aphid) infested expanded cotyledon stage of summer crookneck squash seedlings assessed as mortality at 5 ppm applied as spray after 72 hr by dissecting binocular microscopic analysis relative to control. The class given is functional. The method in brief: as §1
Assay [3] concerns Aphis gossypii. The assay can be described thus: Insecticidal activity against Aphis gossypii (cotton aphid) infested expanded cotyledon stage of summer crookneck squash seedlings assessed as mortality at 50 ppm applied as spray after 72 hr by dissecting binocular microscopic analysis relative to control. It counts as functional. The method in brief: as §1
Assay [4] has as its target T1, Nicotinic acetylcholine receptor alpha 5 subunit (Musca domestica, UniProt A9XFY4).
T1 sequence (A9XFY4 whole entry): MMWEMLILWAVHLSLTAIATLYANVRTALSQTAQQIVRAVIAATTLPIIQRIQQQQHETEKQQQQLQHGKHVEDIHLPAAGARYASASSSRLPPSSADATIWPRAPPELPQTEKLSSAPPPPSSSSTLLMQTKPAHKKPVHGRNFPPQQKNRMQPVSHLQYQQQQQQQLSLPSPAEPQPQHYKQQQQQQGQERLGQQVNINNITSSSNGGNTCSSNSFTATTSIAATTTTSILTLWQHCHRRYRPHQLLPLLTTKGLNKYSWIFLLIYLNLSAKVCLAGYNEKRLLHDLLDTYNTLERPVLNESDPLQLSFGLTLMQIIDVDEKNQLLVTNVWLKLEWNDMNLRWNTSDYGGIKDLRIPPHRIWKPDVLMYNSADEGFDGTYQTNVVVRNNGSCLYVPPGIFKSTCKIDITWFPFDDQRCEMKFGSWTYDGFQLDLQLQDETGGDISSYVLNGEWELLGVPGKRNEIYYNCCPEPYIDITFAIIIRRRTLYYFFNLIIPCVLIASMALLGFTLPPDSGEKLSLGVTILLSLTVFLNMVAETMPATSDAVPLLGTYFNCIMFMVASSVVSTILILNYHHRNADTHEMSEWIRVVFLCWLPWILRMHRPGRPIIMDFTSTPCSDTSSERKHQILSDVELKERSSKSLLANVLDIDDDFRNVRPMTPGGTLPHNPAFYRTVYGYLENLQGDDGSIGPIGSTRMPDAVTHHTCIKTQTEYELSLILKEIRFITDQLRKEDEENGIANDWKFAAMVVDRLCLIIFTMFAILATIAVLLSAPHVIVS
The assay can be described thus: Displacement of [3H]imidacloprid from nicotinic acetylcholine receptor in Musca domestica (house fly) head membrane after 1 hr by liquid scintillation counting analysis. The method in brief: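 Housefly heads separated from liquid-nitrogen-frozen adults, homogenized in ice-cold sucrose/EDTA/Tris-HCl/PMSF buffer. Membranes were prepared by 1000g then twice 35000g spins, resuspended in 50 mM Tris-HCl pH 7.4 and stored at -80 °C. Binding buffer was 120 mM NaCl, 50 mM Tris-HCl pH 7.4, with [3H]imidacloprid at 2 nM final and DMSO ≤0.25%. Incubation 1 h at 22 °C, then GF/C filtration. Nonspecific binding was set with 10^-4 M nicotine. Three runs in triplicate.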
For orientation: Loss of bound radioactivity is the signal in a displacement assay; it reports binding, not function.

Assay [5] deals with Nilaparvata lugens. The assay can be described thus: Insecticidal activity against Nilaparvata lugens (brown plant hopper). The class given is functional, organism-based.
Assay [6] has as its system Nephotettix cincticeps. The assay can be described thus: Insecticidal activity against Nephotettix cincticeps (green rice leafhopper). It counts as functional, organism-based.
For assay [7], the system named is Bemisia tabaci. Nature of the assay: Insecticidal activity against Bemisia tabaci (sweet potato whitefly). The class given is functional, organism-based.
The test system of assay [8] is Aphis gossypii. The assay can be described thus: Insecticidal activity against Aphis gossypii (cotton aphid) infested expanded cotyledon stage of summer crookneck squash seedlings assessed as mortality at 0.78 ppm applied as spray after 72 hr by dissecting binocular microscopic analysis relative to control. The class given is functional. The method in brief:
as §1

Calls of active or inactive are those of the source. The rule behind the calls is not given here. Where only a bound is given, the exact number is not on record here.

One may read the mortality as the share of the test organisms that died. Usually Ki stands for a dissociation constant, usually derived from enzyme kinetics or from competition with a known ligand. A lower Ki goes with higher affinity. Regarding `O=C1C(=S)NCCN1Cc1ccc(Cl)nc1`, the mortality at 0.5 ppm in assay [1] amounted to 50%. In addition, the mortality at 5 ppm in assay [2] worked out at 50%. Also, the mortality at 50 ppm in assay [3] is 90%. This compound gave a Ki in assay [4] of 1780 nM.

Turning to `CN1CCN(Cc2ccc(Cl)nc2)/C(=N/C#N)C1=O`, the outcome in assay [5], in assay [6] and in assay [7] was Active. For the same compound, the mortality at 0.78 ppm in assay [8] came to 90%. In addition, the mortality at 50 ppm in assay [3] was determined as 90%. The Ki in assay [4] turned out to be 6 nM.

On to `CN1CCN=C(N(C#N)Cc2ccc(Cl)nc2)C1=O`, for which, in assay [2], the mortality at 5 ppm is below 50%. The mortality at 50 ppm in assay [3] is below 50%.

`CN1CCN(Cc2cnc(Cl)s2)/C(=N\C#N)C1=O`: the mortality at 0.78 ppm in assay [8] was 70%. Also, the mortality at 50 ppm in assay [3] is 90%. Further, in assay [4], the Ki turned out to be 4 nM.

On to `CN1C/C(=N\C#N)N(Cc2ccc(Cl)nc2)CC1=O`, for which the mortality at 5 ppm in assay [2] is below 50%. Moreover, in assay [3], the mortality at 50 ppm is 70%.

With `N#C/N=C1\NCCN1Cc1ccc(Cl)nc1`, the mortality at 5 ppm in assay [2] worked out at 90%. In assay [3], the mortality at 50 ppm amounted to 90%. This compound also showed an inhibitory constant (Ki) in assay [4] of 17 nM.

As for `O=C1NCCN(Cc2ccc(Cl)nc2)C1=O`, in assay [1], the mortality at 0.5 ppm was 50%. In addition, the mortality at 5 ppm in assay [2] was 90%. Besides, the mortality at 50 ppm in assay [3] stood at 90%. This compound showed a Ki in assay [4] of 400 nM.

Regarding `CN(C)C(=O)/C(=N\C#N)N(C)Cc1ccc(Cl)nc1`, the mortality at 5 ppm in assay [2] was below 50%. For the same compound, the mortality at 50 ppm in assay [3] turned out to be 50%. In addition, affinity in assay [4] was put at a Ki of 3830 nM.

As for `N#C/N=C1/NCCN(Cc2ccc(Cl)nc2)C1=O`, in assay [1], the mortality at 0.5 ppm was below 50%. Besides, in assay [2], the mortality at 5 ppm was 50%. Moreover, the mortality at 50 ppm in assay [3] amounted to 90%. In addition, the Ki in assay [4] was 441 nM.

`CO/N=C1/NCCN(Cc2ccc(Cl)nc2)C1=O`: the mortality at 0.5 ppm in assay [1] was 50%. Besides, the mortality at 5 ppm in assay [2] came to 70%. Besides, in assay [3], the mortality at 50 ppm is 90%. The same compound gave a Ki in assay [4] of 1530 nM.

Turning to `O=C1/C(=N\O)NCCN1Cc1ccc(Cl)nc1`, the mortality at 0.5 ppm in assay [1] is below 50%. For the same compound, the mortality at 5 ppm in assay [2] was found to be 50%. Further, in assay [3], the mortality at 50 ppm is 70%.

For `O=C1/C(=N\S(=O)(=O)C(F)(F)F)NCCN1Cc1ccc(Cl)nc1`, the mortality at 0.5 ppm in assay [1] was below 50%. Also, the mortality at 5 ppm in assay [2] is 90%. The mortality at 50 ppm in assay [3] is 90%. Besides, the affinity in assay [4] corresponds to a Ki of 593 nM.

As to `NC(=S)N/N=C1/NCCN(Cc2ccc(Cl)nc2)C1=O`, the mortality at 5 ppm in assay [2] is below 50%. Moreover, the mortality at 50 ppm in assay [3] was below 50%. The Ki in assay [4] came to 3920 nM.

Consider `CN1CCN(CC2CCOC2)/C(=N\C#N)C1=O` (stereo not drawn), for which the mortality at 5 ppm in assay [2] is below 50%. Further, the mortality at 50 ppm in assay [3] was below 50%. In addition, the Ki in assay [4] was 517 nM.

For the origin of these results see ChEMBL document CHEMBL3046309, “Dihydropiperazine neonicotinoid compounds. Synthesis and insecticidal activity” (J Agric Food Chem, 2003).
